From ChEMBL document CHEMBL1126015, “Heteroatom analogues of bemoradan: chemistry and cardiotonic activity of 1,4-benzothiazinylpyridazinones” (J Med Chem, 1992)

Tests used:
[1] = species: Canis familiaris; experiment: 50% increase in cardiac force in dog by id dose; type: functional; settings: Canis lupus familiaris, Heart
Procedure, shortened: (§1)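 Anesthetized dogs; the value is the dose, given iv or intraduodenally, that raises cardiac force by 50%.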

[2] = system: Canis familiaris; experiment: 50% increase in cardiac force in dog by intravenous dose; type: functional; settings: Canis lupus familiaris, Heart; procedure, shortened: as §1
[3] = system: Canis familiaris; experiment: Increase in cardiac force in dog at 75 ug/kg intravenous dose; type: functional, Canis lupus familiaris

SMILES	ED50 [1]	ED50 [2]	Change [3]
CC1CC(=O)NN=C1c1ccc2c(c1)OCC(=O)N2 (stereo unspecified) [BEMORADAN]	10 µg/kg	5.4 µg/kg	–
O=C1CCC(c2ccc3c(c2)SCC(=O)N3)=NN1	–	–	62%
CN1C(=O)CS(=O)(=O)c2cc(C3=NNC(=O)CC3)ccc21	–	–	20%
CN1C(=O)C[S+]([O-])c2cc(C3=NNC(=O)CC3)ccc21 (stereo unspecified)	–	–	-3%
CN1C(=O)CSc2cc(C3=NNC(=O)CC3)ccc21	–	–	38%
